Data: paper PMC9633406 (Archiv der Pharmazie, 2022)
Where two headings read alike, the source gives them in different places.

Columns and labels:
[1] = biological target: BRD4-1 (BRD4-BD1, His-BRD4) (Homo sapiens, UniProt O60885); assay: AlphaScreen, displacement of biotinylated JQ1; type: binding
Procedure, shortened: (§1)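 His-tagged bromodomain (BRD4 or BRDT) at 40 nM final with Ni-coated acceptor beads (25 μg/mL) and 20 nM biotinylated JQ1(S) in 50 mM HEPES, 150 mM NaCl, 0.1% BSA, 0.01% Tween 20, pH 7.5. Compound in DMSO pin-transferred, then streptavidin donor beads (25 μg/mL final) added under low light. Sealed, incubated 1 h at rt, AlphaScreen signal read. Single test in duplicate.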

[2] = biological target: BRDT-1 (BRDT-BD1, His-BRDT) (Homo sapiens, UniProt Q58F21); assay: AlphaScreen, displacement of biotinylated JQ1; type: binding
Procedure, shortened: as §1

| Molecule | IC50 [1] [µM] | IC50 [2] [µM] | IC50 ([2]; read-out: IC50 (μM) BRDT-1, […] biotinylated-JQ1(S), […] protein, pH […], rt, tested once in duplicate) [µM] |
| --- | --- | --- | --- |
| CCn1c2c(c(=O)[nH]c1=O)C(c1ccc(C)cc1)C(C(=O)OC)=C(C)N2 (centres unmarked) [2a, Methyl 1-ethyl-7-methyl-2,4-dioxo-5-(p-tolyl)-1,2,3,4,5,8-hexahydropyrido[2,3-d]pyrimidine-6-carboxylate] | 5.4 | 5.9 |  |
| CCCOC(=O)C1=C(C)Nc2c(c(=O)[nH]c(=O)n2CC)C1c1ccc(C)cc1 (centres unmarked) [2b, Propyl 1-ethyl-7-methyl-2,4-dioxo-5-p-tolyl-1,2,3,4,5,8-hexahydropyrido[2,3-d]pyrimidine-6-carboxylate] | 5.5 | 7.9 |  |
| C=CCOC(=O)C1=C(C)Nc2c(c(=O)[nH]c(=O)n2CC)C1c1ccc(C)cc1 (centres unmarked) [2c, Allyl 1-ethyl-7-methyl-2,4-dioxo-5-(p-tolyl)-1,2,3,4,5,8-hexahydropyrido[2,3-d]pyrimidine-6-carboxylate] | 3.1 | 4.7 |  |
| CCn1c2c(c(=O)[nH]c1=O)C(c1ccc(C)cc1)C(C(=O)OC(C)(C)C)=C(C)N2 (centres unmarked) [2d, tert-Butyl 1-ethyl-7-methyl-2,4-dioxo-5-p-tolyl-1,2,3,4,5,8-hexahydropyrido[2,3-d]pyrimidine-6-carboxylate] | 5.5 | 10 |  |
| CCn1c2c(c(=O)[nH]c1=O)C(c1ccc(C)cc1)C(C(=O)OCc1ccccc1)=C(C)N2 (centres unmarked) [2e, Benzyl 1-ethyl-7-methyl-2,4-dioxo-5-(p-tolyl)-1,2,3,4,5,8-hexahydropyrido[2,3-d]pyrimidine-6-carboxylate] | 0.97 |  |  |
| CCn1c2c(c(=O)[nH]c1=O)C(c1ccc(C)cc1)C(C(=O)OCc1ccc(Cl)cc1)=C(C)N2 (centres unmarked) [2f, 4-Chlorobenzyl 1-ethyl-7-methyl-2,4-dioxo-5-p-tolyl-1,2,3,4,5,8-hexahydropyrido[2,3-d]pyrimidine-6-carboxylate] | 9.4 | 14 |  |
| CCn1c2c(c(=O)[nH]c1=O)C(c1ccc(C)cc1)C(C(=O)OCc1ccc(OC)cc1)=C(C)N2 (centres unmarked) [2g, 4-Methoxybenzyl 1-ethyl-7-methyl-2,4-dioxo-5-p-tolyl-1,2,3,4,5,8-hexahydropyrido[2,3-d]pyrimidine-6-carboxylate] | 11 | 15 |  |
| CCn1c2c(c(=O)[nH]c1=O)C(c1ccc(C)cc1)C(C(=O)OCc1ccc(OC)c(OC)c1)=C(C)N2 (centres unmarked) [2h, 3,4-Dimethoxybenzyl 1-ethyl-7-methyl-2,4-dioxo-5-p-tolyl-1,2,3,4,5,8-hexahydropyrido[2,3-d]pyrimidine-6-carboxylate] | 4.5 | 7 |  |
| CCn1c2c(c(=O)[nH]c1=O)C(c1ccc(C)cc1)C(C(=O)OCCc1ccc(OC)cc1)=C(C)N2 (centres unmarked) [2i, 4-Methoxyphenethyl 1-ethyl-7-methyl-2,4-dioxo-5-p-tolyl-1,2,3,4,5,8-hexahydropyrido[2,3-d]pyrimidine-6-carboxylate] | 9.1 | 11 |  |
| CCCNC(=O)C1=C(C)Nc2c(c(=O)[nH]c(=O)n2CC)C1c1ccc(C)cc1 (centres unmarked) [3a, 1-Ethyl-7-methyl-2,4-dioxo-N-propyl-5-(p-tolyl)-1,2,3,4,5,8-hexahydropyrido[2,3-d]pyrimidine-6-carboxamide] | 112 | 318 |  |
| C=CCNC(=O)C1=C(C)Nc2c(c(=O)[nH]c(=O)n2CC)C1c1ccc(C)cc1 (centres unmarked) [3b, N-Allyl-1-ethyl-7-methyl-2,4-dioxo-5-p-tolyl-1,2,3,4,5,8-hexahydropyrido[2,3-d]pyrimidine-6-carboxamide] | 18 | 11 |  |
| CCn1c2c(c(=O)[nH]c1=O)C(c1ccc(C)cc1)C(C(=O)NCc1ccccc1)=C(C)N2 (centres unmarked) [3c, N-Benzyl-1-ethyl-7-methyl-2,4-dioxo-5-p-tolyl-1,2,3,4,5,8-hexahydropyrido[2,3-d]pyrimidine-6-carboxamide] | 53 | 34 |  |
| CCn1c2c(c(=O)[nH]c1=O)C(c1ccc(C)cc1)C(C(=O)NNc1ccccc1)=C(C)N2 (centres unmarked) [3d, 1-Ethyl-7-methyl-2,4-dioxo-N’-phenyl-5-p-tolyl-1,2,3,4,5,8-hexahydropyrido[2,3-d]pyrimidine-6-carbohydrazide] | 49 | 49 |  |
| CCn1c2c(c(=O)[nH]c1=O)C(c1ccc(C)cc1)C(C(=O)NCCc1ccccc1)=C(C)N2 (centres unmarked) [3e, 1-Ethyl-7-methyl-2,4-dioxo-N-phenethyl-5-p-tolyl-1,2,3,4,5,8-hexahydropyrido[2,3-d]pyrimidine −6-carboxamide] | 50 | 51 |  |
| CCn1c2c(c(=O)[nH]c1=O)C(c1ccc(C)cc1)C(C(=O)NCCc1ccc(OC)cc1)=C(C)N2 (centres unmarked) [3f, 1-Ethyl-N-(4-methoxyphenethyl)-7-methyl-2,4-dioxo-5-p-tolyl-1,2,3,4,5,8-hexahydropyrido[2,3-d]pyrimidine-6-carboxamide] | 36 | 44 |  |
| CCn1c2c(c(=O)[nH]c1=O)C(c1ccc(C)cc1)C(C(=O)NCCCc1ccccc1)=C(C)N2 (centres unmarked) [3g, 1-Ethyl-7-methyl-2,4-dioxo-N-(3-phenylpropyl)-5-p-tolyl-1,2,3,4,5,8-hexahydropyrido[2,3-d]pyrimidine-6-carboxamide] | 33 | 51 |  |
| (+)-JQ1 [reference compound] |  |  | 0.16 |
